The list is not random: actives were taken first. Their share in the collection is about 1.9%.
CHRM5 PAM – positive allosteric modulators of human muscarinic M5 receptor; P08912; CHO-K1 hM5, Fluo-8 calcium, ACh EC20 PAM; 0% = ACh EC20, 100% = ACh EC100; activation, % at 3 µM; 0.3% of 360,000 active; AID 624038;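 active = activation above the run cutoff, the mean activation of all test compounds plus 3 SD, cut at about 18% in these data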
Target sequence (P08912 whole entry, looked up): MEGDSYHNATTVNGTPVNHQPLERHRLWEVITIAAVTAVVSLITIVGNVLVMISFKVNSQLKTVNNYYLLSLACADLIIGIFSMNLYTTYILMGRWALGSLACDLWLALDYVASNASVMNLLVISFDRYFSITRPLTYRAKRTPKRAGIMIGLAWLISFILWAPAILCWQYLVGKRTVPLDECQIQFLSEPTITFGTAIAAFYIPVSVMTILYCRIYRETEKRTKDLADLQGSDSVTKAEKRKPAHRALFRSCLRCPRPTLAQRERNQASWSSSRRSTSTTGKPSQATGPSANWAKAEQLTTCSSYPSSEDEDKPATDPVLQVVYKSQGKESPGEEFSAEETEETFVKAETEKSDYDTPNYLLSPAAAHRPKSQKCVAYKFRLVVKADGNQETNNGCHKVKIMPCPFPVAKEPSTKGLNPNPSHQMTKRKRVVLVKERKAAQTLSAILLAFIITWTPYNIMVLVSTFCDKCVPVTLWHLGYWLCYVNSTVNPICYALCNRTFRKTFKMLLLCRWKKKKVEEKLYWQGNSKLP
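Assay system: CHO-K1 hM5 cells. Also added: acetylcholine at EC20 concentration, added after compound. Dosing: 3 µM, single dose. Times: compound preincubation 140 s before EC20 acetylcholine addition. Signal: Fluo-8 calcium fluorescence. Measure: % activation relative to EC20 and EC100 ACh responses. Repeats: singlicate, one well per test compound.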
CHRM5 agonist – CHRM5 agonism in calcium assay. P08912. CHO-K1 hM5 cells, Fluo-8 calcium fluorescence; 0% DMSO wells, 100% maximal acetylcholine response. activation, % at 3 µM. 0.19% of 360,000 active. AID 624037;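 active = activation above the run's mean over test compounds plus 3 SD, cut at about 23% in these data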;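 note: signal is peak over basal fluorescence ratio across the kinetic read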
M4 antag – CHRM4 antagonism in calcium assay. 0.73% of 360,000 active. inhibition, % at 3 µM. CHO-hM4 cells, ACh EC80, Fluo-8 calcium fluorescence;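 active = inhibition above its plate's cutoff, the mean inhibition of sample wells plus 3 SD, cut at about 27% in these data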
M4 ag – agonists of human muscarinic M4 receptor (CHRM4); P08173; CHO-K1 hM4/Gqi5, Fluo-8 calcium fluorescence; vehicle 0%, full acetylcholine response 100%; activation, % at 3 µM; 0.14% of 360,000 active; AID 624127;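 active = activation above the run mean over all test wells plus 3 SD, cut at about 32% in these data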;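 note: peak over basal fluorescence ratio per well then scaled between controls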
M5 antag – CHRM5 antagonism in calcium assay; P08912; 0.59% of 360,000 active; AID 624040; inhibition, % at 3 µM; CHO-hM5 cells, Fluo-8 calcium fluorescence, ACh EC80;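 active = inhibition above a per-plate cutoff, the mean of that plate's test compounds plus 3 SD, cut at about 27% in these data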
CHRM4 PAM – CHRM4 positive allosteric modulation | P08173 | CHO-K1 hM4/Gqi5, Fluo-8 calcium fluorescence, ACh EC20; 0% = ACh EC20, 100% = maximal ACh | activation, % at 3 µM | 0.4% of 360,000 active | AID 624126;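 active = activation above its plate's cutoff, the mean activation of sample wells plus 3 SD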
Of the large screens only hits and unclear results are named; the others gave an inactive call.

COc1ccc(S(=O)(=O)N2CCN(C(=O)C3COc4ccccc4O3)CC2)cc1 (stereo unspecified)	M4 antag 31.8
CNC(=O)C1CCN(S(=O)(=O)c2c(C)noc2/C=C/c2ccc(OC)cc2)CC1	M5 antag 80.3
C=CCn1c(SCC(=O)NCc2ccccc2)nnc1C1CCCCC1	CHRM5 PAM 25
Cc1ccc(/C=N/NC(=O)NC2CCCCC2)o1	none
CC(C)(C)NC(=O)NC(=O)COC(=O)C1=COCCO1	CHRM5 PAM 36
CCN(CC(=O)Nc1ccccc1C(F)(F)F)C(=O)CN1C(=O)NC(C)(c2ccc3ccccc3c2)C1=O (stereo unspecified)	none
CCNc1ccc(C(=O)OCC(=O)NCCN2C(=O)CSC2=O)cc1[N+](=O)[O-]	CHRM5 PAM 22
C[N+]1(CC(=O)OC2CCCCCCCCCCC2)CCCC1	M4 antag 35
CCN1CCN(c2ccc(N3CCN(C(=O)c4ccc(Br)o4)CC3)nn2)CC1	none
CCOC(=O)[C@H]1[C@H]2COc3ccc(C)cc3[C@@H]2N2C(=O)c3cc(OC)c(OC)cc3NC(=O)[C@@]12C	none
CCOC(=O)Nc1ccc2c(C)cc(=O)oc2c1	none
CCn1c(Cl)c(C=O)s/c1=N\S(=O)(=O)c1ccccc1	M4 antag 73.8, M5 antag 32.7
O=C(CC1C(=O)NCCN1CC1CCCCC1)NCc1ccc(F)cc1F (stereo unspecified)	none
O=C(CN1C(=O)NC(c2ccccc2)(c2ccccc2)C1=O)N1CCOCC1	none
O=C(CCSc1ccccn1)c1ccccc1	M5 antag 28
CCN(C)C1CN(Cc2cn(Cc3ccc(C)cc3)nn2)S(=O)(=O)C1 (stereo unspecified)	none
CCC(=O)Nc1cccc(NC(=O)CSc2nnc(C3CC3)n2C)c1	CHRM5 PAM 36
CSc1ccc(/C=N/NC(=O)CN2CCN(Cc3ccc(Cl)cc3)CC2)cc1	M4 antag 35
CCC1(c2ccc(F)cc2)NC(=O)N(CC(=O)N2c3ccccc3NC(=O)CC2C)C1=O (stereo unspecified)	none
CC(=O)c1ccc2c(c1)N(CCCN(C)C)c1ccccc1S2	M4 antag 33.6, M5 antag 69.5
O=C(NCCc1cn2ccccc2n1)c1cc(COc2ccc3ncccc3c2)on1	M4 antag 36.4, M5 antag 33.0
COc1ccc(C(c2nnnn2-c2ccc(OC)cc2)N2CCN(C/C=C/c3ccccc3)CC2)cc1 (stereo unspecified)	M5 antag 51
Cc1nn(CC(=O)NCCCN2CCC(Cc3ccccc3)CC2)c(=O)c2cc(-c3ccccc3)nn12	none
COc1cc(C(=O)OCc2cccc(OC)c2OC)ccc1OCC(=O)N1CCOCC1	CHRM4 PAM 22
Cc1cc(C(=O)COC(=O)c2cc(Cl)ccc2N)c(C)n1Cc1ccco1	CHRM4 PAM 19
NC(=O)c1ccc(NC(=O)CNC(=O)c2sc3ccccc3c2Cl)cc1	none
O=C(Nc1c(F)cccc1F)c1cnc(N2CCN(c3ccccn3)CC2)c2ccccc12	none
CC(C)CNC(=O)c1ccc(C2SCC(=O)N2Cc2ccccc2)cc1 (stereo unspecified)	M4 antag 47
COc1ccc(CN2CCN(Cc3cccc(Oc4ccccc4)c3)CC2)c(OC)c1OC	M5 antag 35.2
Cc1ccc(C2CC(c3ccccc3)=NN2C(=S)Nc2ccccc2)o1 (stereo unspecified)	M4 antag 39
COc1cc(/C=C2/NC(=O)NC2=O)cc(Br)c1OCc1ccc(C(=O)O)cc1	none
COc1ccc(C(=O)c2sc(Nc3cccc(OC)c3)c(C(=O)Nc3cccc(C)c3C)c2N)cc1	none
COc1ccc(CNC(=O)C(c2ccco2)N(C(=O)c2ccccn2)c2ccccc2)cc1 (stereo unspecified)	none
Cc1cccc(C(=O)NC(=S)NNC(=O)c2ccc(Cl)cc2)c1	CHRM5 agonist 89.8, M4 antag 39.6, M4 ag 132.5, M5 antag 30.5
COCc1cccc(-c2csc(C(C)(NC(C)=O)c3ccccc3)n2)c1 (stereo unspecified)	none
CN(C(=O)COC(=O)c1ccc(Br)c([N+](=O)[O-])c1)c1c(N)n(Cc2ccccc2)c(=O)[nH]c1=O	none
O=C(NCc1ccc(F)cc1)c1cc(C2CCCCN2S(=O)(=O)c2cccs2)on1 (stereo unspecified)	none
CCN(CC)S(=O)(=O)c1ccc(N2CCOCC2)c(NC(=O)c2[nH]c(C)c(C(C)=O)c2C)c1	CHRM4 PAM 29
OCC1OC(n2cnc3c(NCc4ccco4)ncnc32)C(O)C1O (stereo unspecified)	none
COc1ccc(NS(=O)(=O)c2ccc3c(c2)OCCO3)cc1OC	M5 antag 29
COC(=O)C1=C(C)N(Cc2ccco2)C(=O)N[C@@H]1c1ccco1	none
COc1cccc(Nc2nc(C(N)Cc3ccc(F)cc3)cs2)n1 (stereo unspecified)	M4 ag 35
CC1CCCN(Cc2ccc(OCc3ccccc3)cc2)C1 (stereo unspecified)	M4 antag 37.5
O=C1CC(c2ccccc2)Sc2ccccc2N1 (stereo unspecified)	none
O=C(NCc1ccc(Cl)cc1)C1CCC(CNc2c(N3CCOCC3)c(=O)c2=O)CC1 (stereo unspecified)	none
CCOc1ncccc1C(=O)OCC(=O)Nc1ccc2c(c1)OCCO2	none
O=C1NC[C@@H](CCCCN2CCN(Cc3ccccc3)C(=O)C2=O)N(CCC2CCCCC2)C1=O	none
Cc1c(NS(=O)(=O)c2cccc(C(=O)NCc3cccc(Cl)c3)c2)c(=O)n(-c2ccccc2)n1C	none
Cc1ccc(NC(=O)CN(C)C(=O)COC(=O)[C@@H](NC(=O)c2ccccc2F)C(C)C)cc1	none
NS(=O)(=O)c1cccc(NC(=O)c2cc(-c3cccs3)nc3ccccc23)c1	M4 antag 30
O=[N+]([O-])c1cccc(SSc2cccc([N+](=O)[O-])c2)c1	CHRM5 agonist 26
C=CC[C@@H](CC(=O)N(CCO)Cc1ccccc1)C(=O)NC[C@H](OC(=O)[C@@H](CC=C)Cc1ccc(F)cc1)c1ccccc1	M4 antag 30
Cc1cccc(NC(=O)c2ccc(OCc3c(C)noc3C)cc2)c1	none
CCCCn1c(N)c(N(CCOC)C(=O)CSc2nnc(-c3ccc(F)cc3)n2N)c(=O)[nH]c1=O	none
O=C(/C=C/c1ccccc1)CC(O)(c1ccccc1)C(F)(F)F (stereo unspecified)	M4 antag 31
COCCCN(C(=O)c1ccccc1)c1nc(-c2ccc(OC)cc2)cs1	none
O=C(Nc1ccccc1)Nc1ccc(F)c([N+](=O)[O-])c1	M5 antag 27
O=C(c1cc(COc2cccc3cccnc23)on1)N1CCC[C@H]1CO	none
CCN1CCN(c2ccc(NC(=O)c3ccc(Cl)c(S(=O)(=O)N4CCCC4)c3)cc2)CC1	M4 antag 48, M5 antag 56
c1ncn(C23CC4CC(CC(C4)C2)C3)n1	CHRM5 PAM 21
